Laboratory results published in ChEMBL document CHEMBL1765028 (Bioorg Med Chem, 2011).
Calls of active or inactive are those of the source. The calls are words filed in the database; no cut-off is given here.

Assays:
[1] = test system: Trypanosoma brucei rhodesiense; test: Antiparasitic activity against Trypanosoma brucei rhodesiense STIB900 infected in mouse assessed as mean relapse day of parasitemia at 5 mg/kg, ip for 4 days; format: functional; settings: route intraperitoneal
Summary of the method: (§1)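 Acute STIB900 mouse model. Hydrochloride salts were given intraperitoneally at 5 mg/kg/day on four consecutive days. Cure is the number of mice surviving and parasite-free on day 60. Relapse is the mean day parasitemia reappears.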

[2] = test system: Plasmodium falciparum; test: Antiparasitic activity against Plasmodium falciparum K1; format: functional, organism-based
Summary of the method: (§2)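 Compounds tested in vitro as hydrochloride salts against Plasmodium falciparum K1 or Trypanosoma brucei rhodesiense STIB900.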

[3] = Selectivity index, ratio of IC50 for rat L6 cells to IC50 for Trypanosoma brucei rhodesiense STIB900; format: toxicity, cell-based; settings: L6 cells versus Trypanosoma brucei rhodesiense STIB900, read-out: Ratio IC50
Summary of the method: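 Selectivity index is IC50 for L6 rat myoblasts divided by IC50 for T. b. rhodesiense STIB900. Both IC50s were measured in vitro.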

[4] = test system: Trypanosoma brucei rhodesiense; test: Antiparasitic activity against Trypanosoma brucei rhodesiense STIB900 infected in mouse assessed as cured at 5 mg/kg, ip for 4 days; format: functional, organism-based; set-up: dose 5 mg/kg; summary of the method: as §1
[5] = test system: L6; test: Cytotoxicity against rat L6 cells; format: cell-based
Summary of the method: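 Cultured L6 rat myoblast cells were used to measure IC50 cytotoxicity.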

[6] = test system: Poly(dA-dT)oligonucleotide
[7] = test system: Trypanosoma brucei rhodesiense; test: Antiparasitic activity against Trypanosoma brucei rhodesiense STIB900; format: functional, organism-based; summary of the method: as §2
[8] = Selectivity index, ratio of IC50 for rat L6 cells to IC50 for Plasmodium falciparum K1; format: toxicity, cell-based; settings: L6 cells versus Plasmodium falciparum K1, read-out: Ratio IC50
Summary of the method: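 Selectivity index is IC50 for L6 rat myoblasts divided by IC50 for P. falciparum K1. Both IC50s were measured in vitro.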

SMILES	Activity [1] [days]	IC50 [2] [nM]	selectivity ratio [3]	Activity [4]	IC50 [5] [nM]	ΔTm [6] [°C]	IC50 [7] [nM]	selectivity ratio [8]
N=C(N)c1ccc(-c2ccc(-c3ccc(C(=N)N)cc3)o2)cc1 [FURAMIDINE]	20	–	–	–	–	–	–	–
Cl.Cl.N=C(N)c1ccc(-c2ccc3[nH]c(-c4ccc(C(=N)N)cc4)nc3c2)cc1	18	3.7	15600	inactive	62400	> 27	4	16900
Cl.Cl.N=C(N)c1ccc(-c2ccc3cc(-c4ccc(C(=N)N)cc4)[nH]c3c2)cc1	20	5.2	1130	inactive	3400	> 27	3	653
Cl.Cl.N=C(N)c1ccc(-c2ccc3cc(-c4cc(C(=N)N)ccn4)[nH]c3c2)cc1	24	18	2320	–	11600	> 27	5	644
N=C(N)c1ccc(-c2ccc(-c3nc4ccc(C(=N)N)cc4[nH]3)cc2)cc1	–	0.5	–	–	17000	> 27	7.7	34000
N=C(N)c1ccc(OCCCCCOc2ccc(C(=N)N)cc2)cc1 [PENTAMIDINE]	20	–	–	–	46000	–	–	–
Cl.Cl.Cn1c(-c2ccc(C(=N)N)cc2)nc2cc(-c3ccc(C(=N)N)cc3)ccc21	11	1.3	> 11300	inactive	> 169000	11.2	15	> 130000
Cl.Cl.N=C(N)c1ccc(-c2ccc3cc(-c4cnccc4C(=N)N)[nH]c3c2)cc1	24	9.8	650	–	2600	> 27	4	265
N=C(N)c1ccc(-c2ccc(-c3cc4ccc(C(=N)N)cc4[nH]3)cc2)cc1	–	3.3	–	–	10500	> 27	2	–
Cl.Cl.N=C(N)c1ccc(-c2ccc3[nH]c(-c4ccc(C(=N)N)s4)cc3c2)cc1	17	7.1	4950	–	9900	25.5	2	1390
Cl.Cl.N=C(N)c1ccc(-c2ccc3nc(-c4ccc(C(=N)N)cc4)n(O)c3c2)cc1	8	18	256	inactive	124000	12.2	484	6890
Cl.Cl.N=C(N)c1ccc(-c2ccc3cc(-c4ccc(C(=N)N)o4)[nH]c3c2)cc1	18	12.5	541	inactive	9200	24.9	17	736
Cl.Cl.N=C(N)c1ccc(-c2ccc3[nH]c(-c4ccc(C(=N)N)cc4)cc3c2)cc1	20	5.7	2330	–	6700	23.7	3	1180
Cl.Cl.N=C(N)c1ccc(-c2ccc3cc(-c4ccc(C(=N)N)s4)[nH]c3c2)cc1	17	11.1	550	–	2200	> 27	4	198
N=C(N)c1ccc(-c2cc3ccc(C(=N)N)cc3[nH]2)cc1 [DAPI]	17	–	48	–	–	> 27	18	–
